Reference: the array DNA melting data of Ke et al. (doi:10.1101/2024.01.08.574731)

Assays:
[1] = folding enthalpy; higher = less favourable; fluorescence melt of hairpins on a sequencing array, two-state fit; conditions: sodium 0.088 M
How it was run: (§1)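 Melting temperature and folding enthalpy were obtained by bootstrapped two-state fitting. Fits used Cy3 fluorescence of library hairpins with annealed Cy3 and quencher oligos on a sequenced MiSeq flow cell, imaged in 50 mM Na-HEPES pH 8.0, 25 mM NaCl in 2.5 °C steps up to 60 °C and normalised to pre-quench Cy3 and control constructs. Four replicates were combined by inverse-variance weighting, and fitted temperatures were raised by 9.35 °C to match UV melts.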

[2] = melting temperature; fluorescence melt of hairpins on a sequencing array, two-state fit, raised by 9.35 °C to match UV melts; conditions: sodium 0.088 M
How it was run: as §1

| Sequence | folding enthalpy [1] | Tm [2] |
| --- | --- | --- |
| AAACCGAAAGGTTT (((((....))))) | -20.7 kcal/mol | 52.8 °C |
| AAAGCGAAAGCTTT (((((....))))) | -15.5 kcal/mol | 63.4 °C |
| AACAAGAAATTGTT (((((....))))) | -7.18 kcal/mol | 23.3 °C |
| AACAGGAAACTGTT (((((....))))) | -14.7 kcal/mol | 40.5 °C |
| AACCAGAAATGGTT (((((....))))) | -14.8 kcal/mol | 40.2 °C |
| AACTGGAAACAGTT (((((....))))) | -16.8 kcal/mol | 38.8 °C |
| AAGTTGAAAAACTT (((((....))))) | -10.6 kcal/mol | 35.4 °C |
| AATCCGAAAGGATT (((((....))))) | -17.8 kcal/mol | 52 °C |
| AATCTGAAAAGATT (((((....))))) | -13.1 kcal/mol | 34.7 °C |
| ACAAAGAAATTTGT (((((....))))) | -6.26 kcal/mol | 22.5 °C |
| ACATGGAAACATGT (((((....))))) | -19.7 kcal/mol | 45 °C |
| ACCCTGAAAAGGGT (((((....))))) | -19.2 kcal/mol | 53.2 °C |
| ACGGGGAAACCCGT (((((....))))) | -17.3 kcal/mol | 65.1 °C |
| ACGGTGAAAACCGT (((((....))))) | -22.9 kcal/mol | 55 °C |
| ACGTGGAAACACGT (((((....))))) | -22 kcal/mol | 55.5 °C |
| ACTCCGAAAGGAGT (((((....))))) | -20.5 kcal/mol | 68.8 °C |
| ACTGAGAAATCAGT (((((....))))) | -19.8 kcal/mol | 34.8 °C |
| ACTGTGAAAACAGT (((((....))))) | -21.8 kcal/mol | 46.1 °C |
| AGACGGAAACGTCT (((((....))))) | -21.2 kcal/mol | 53.5 °C |
| AGACTGAAAAGTCT (((((....))))) | -16.9 kcal/mol | 46 °C |
| AGAGAGAAATCTCT (((((....))))) | -8.28 kcal/mol | 23.2 °C |
| AGCAAGAAATTGCT (((((....))))) | -16 kcal/mol | 39.3 °C |
| AGCCAGAAATGGCT (((((....))))) | -19.1 kcal/mol | 54.4 °C |
| AGGACGAAAGTCCT (((((....))))) | -20.3 kcal/mol | 68.5 °C |
| AGGAGGAAACTCCT (((((....))))) | -18.3 kcal/mol | 45 °C |

| Sequence | folding enthalpy [1] | Tm [2] |
| --- | --- | --- |
| AGGATGAAAATCCT (((((....))))) | -22.2 kcal/mol | 41.6 °C |
| AGGCAGAAATGCCT (((((....))))) | -17.6 kcal/mol | 54.7 °C |
| AGTAGCTGAAAAGTTACT ((((.((....)).)))) | -20.2 kcal/mol | 36 °C |
| AGTCCGAAAGGACT (((((....))))) | -18.7 kcal/mol | 68.1 °C |
| AGTCTGAAAAGACT (((((....))))) | -19.6 kcal/mol | 47 °C |
| AGTGGGAAACCACT (((((....))))) | -19.5 kcal/mol | 49.8 °C |
| AGTGTGAAAACACT (((((....))))) | -19.5 kcal/mol | 49.7 °C |
| AGTTAGAAATAACT (((((....))))) | -9.79 kcal/mol | 25.8 °C |
| ATCGGGAAACCGAT (((((....))))) | -24.1 kcal/mol | 50.2 °C |
| ATCGTGAAAACGAT (((((....))))) | -19.6 kcal/mol | 49.5 °C |
| ATGGGGAAACCCAT (((((....))))) | -23.4 kcal/mol | 47.3 °C |
| ATGGTGAAAACCAT (((((....))))) | -21.6 kcal/mol | 47.1 °C |
| ATGTCGAAAGACAT (((((....))))) | -19.6 kcal/mol | 53.5 °C |
| ATTGGGAAACCAAT (((((....))))) | -16.9 kcal/mol | 40.3 °C |
| ATTTGGAAACAAAT (((((....))))) | -12.8 kcal/mol | 34.4 °C |
| CAAACCGAAAGGCTTG (((.((....)).))) | -27 kcal/mol | 38.4 °C |
| CAAACGAAAGTTTG (((((....))))) | -23 kcal/mol | 53 °C |
| CAAGGGAAACCTTG (((((....))))) | -27.8 kcal/mol | 43.9 °C |
| CAATGGAAACATTG (((((....))))) | -26 kcal/mol | 40.6 °C |
| CACGAGAAATCGTG (((((....))))) | -23.5 kcal/mol | 50.6 °C |
| CACGGGAAACCGTG (((((....))))) | -30.9 kcal/mol | 58.8 °C |
| CACTAGAAATAGTG (((((....))))) | -16.9 kcal/mol | 37.2 °C |
| CAGCTGAAAAGCTG (((((....))))) | -25.4 kcal/mol | 58.6 °C |
| CAGGAGAAATCCTG (((((....))))) | -19.7 kcal/mol | 43.7 °C |
| CAGTAGAAATACTG (((((....))))) | -15.3 kcal/mol | 38.6 °C |

| Sequence | folding enthalpy [1] | Tm [2] |
| --- | --- | --- |
| CAGTCGAAAGACTG (((((....))))) | -27.2 kcal/mol | 61.4 °C |
| CAGTTGAAAAACTG (((((....))))) | -20.9 kcal/mol | 44.7 °C |
| CATACGAAAGTATG (((((....))))) | -25.1 kcal/mol | 50.4 °C |
| CATTGGAAACAATG (((((....))))) | -22.2 kcal/mol | 42.3 °C |
| CCAATGAAAATTGG (((((....))))) | -18.1 kcal/mol | 41.9 °C |
| CCACGGAAACGTGG (((((....))))) | -21.2 kcal/mol | 69.2 °C |
| CCACTGAAAAGTGG (((((....))))) | -25.3 kcal/mol | 54.5 °C |
| CCATAGAAATATGG (((((....))))) | -11.6 kcal/mol | 35.2 °C |
| CCATTGAAAAATGG (((((....))))) | -22.2 kcal/mol | 41.6 °C |
| CCCTAGAAATAGGG (((((....))))) | -20.7 kcal/mol | 38.2 °C |
| CCTCGGAAACGAGG (((((....))))) | -25.8 kcal/mol | 55.7 °C |
| CGAAACGGAAACGTCTCG (((.(((....))).))) | -27.3 kcal/mol | 39 °C |
| CGAACGGAAACGTAGTCG ((((((....)))..))) | -10.8 kcal/mol | 26.4 °C |
| CGAACGGAAACGTATCG ((((((....))).))) | -19.2 kcal/mol | 36.1 °C |
| CGAACGGAAACGTTCTCG ((((((....)))..))) | -11.2 kcal/mol | 36.8 °C |
| CGAAGCGGAAACGCTCG (((.(((....)))))) | -22.7 kcal/mol | 53.5 °C |
| CGAATCCGGAAACGGTCG (((..(((....)))))) | -11.9 kcal/mol | 33.6 °C |
| CGACACCGGAAACGGTCG (((..(((....)))))) | -13.7 kcal/mol | 42 °C |
| CGACAGAAATGTCG (((((....))))) | -26.1 kcal/mol | 52.9 °C |
| CGACCGGAAACGGAGTCG ((((((....)))..))) | -27.2 kcal/mol | 45.4 °C |
| CGACCGGAAACGGCGTCG ((((((....)))..))) | -18.1 kcal/mol | 50.2 °C |
| CGACCGGAAACGGCTCG ((((((....))).))) | -28.8 kcal/mol | 48.2 °C |
| CGACCGGAAACGGTGTCG ((((((....)))..))) | -14.8 kcal/mol | 43 °C |
| CGACTCGGAAACGATCG (((.(((....)))))) | -31.8 kcal/mol | 40.5 °C |
